# Data taken from the RNAGym collection of RNA variant scans (doi:10.1126/science.aae0568).
# This sample holds only a part of the variants without activity.
# B1: tRNA (parent)
# chain: GUUCCGUUGGCGUAAUGGUAACGCGUCUCCCUCCUAAGGAGAAGACUGCGGGUUCGAGUCCCGUACGGAACG
# Variants of: B1
# Assay: yeast fitness relative to wild type (ratio to wild type); higher = fitter; tRNA-Arg(CCU), competitive growth, 37 C, YPD
# How it was run: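 Variants of the tRNA-Arg(CCU) gene, chemically synthesised with a 3% per-site mutation rate at 69 sites, were placed at the native genomic locus in Saccharomyces cerevisiae. The pooled strains were competed in YPD at 37°C for 24 hours in six parallel replicates. Gene amplicons from the start population and from each end population were read by 100-nucleotide paired-end sequencing. Darwinian fitness relative to wild type came from changes in genotype frequencies; genotypes needed ≥ 100 starting reads, and estimates < 0.5 were set to 0.5.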
row,Variant,yeast fitness
1,C4A U7A A14G G17C C61U,0.543
2,C4A C5A A20U C46U G48A,≤ 0.5
3,C4A C11U G41A C60G A65G,≤ 0.5
4,C4A G18A C27A A37C C61A,≤ 0.5
5,C4A G9A U16A A40G C46U C62G A69U,≤ 0.5
6,C4A C11U A57C,≤ 0.5
7,C4A C5G A42G,≤ 0.5
8,C4A C11U A14G A40G G50C,≤ 0.5
9,C4A C11U G39C A45C,≤ 0.5
10,C4A C5U U19A C55U,0.539
11,C4A C5U G52C C61G,≤ 0.5
12,C4A G18A C22U G44C C46U C49U,≤ 0.5
13,C4A G23A G25C G51A,0.607
14,C4A G17C A20U C22U,≤ 0.5
15,C4A G6A U53A A65U,≤ 0.5
16,C4A G48A C61U,0.661
17,C4A C11A G39A G41C C46A G68A,≤ 0.5
18,C4A C29G G38C,≤ 0.5
19,C4A G10A G23A U28C C55G C60A,≤ 0.5
20,C4A G52C,0.661
21,C4A G50A A70G,0.57

row,Variant,yeast fitness
1,C4A C5G A37G C46G,≤ 0.5
2,C4A G25C C61G,0.711
3,C4A C5U G48C,≤ 0.5
4,C4A C46U,0.903
5,C4A C46A,0.997
6,C4A C31G G51C C66A,≤ 0.5
7,C4A C5U C22U C31A C34A,≤ 0.5
8,C4A G6A A45U G58A A65G,≤ 0.5
9,C4A G48A,0.964
10,C4A G9C C11G C33G A37C A45C,≤ 0.5
11,C4A C11G U19G U53C A65C,0.528
12,C4A G12C A37G G38A,≤ 0.5
13,C4A G17C A21U C33G,0.517
14,C4A C49G,0.704
15,C4A C49U,0.877
16,C4A C22U C27U,≤ 0.5
17,C4A C22U A70C,0.663
18,C4A C5G A15G G23C C30U,≤ 0.5
19,C4A G9A G18C C22A G50C A65C,≤ 0.5
20,C4A C5A C22A U28G C33G A57G G67C,≤ 0.5
21,C4A C27A G38A C62A,≤ 0.5

row,Variant,yeast fitness
1,C4A C11U C31G U53C U54G,≤ 0.5
2,C4A C46U U47C C55U,≤ 0.5
3,C4A C34G C62A C66U,≤ 0.5
4,C4A C61U G68A,0.541
5,C4A C5U A36G A42C,≤ 0.5
6,C4A C31U A42C,0.572
7,C4A C31U A42U,0.618
8,C4A G9A C24U C30U A36G A57G G58A G63A C66U,≤ 0.5
9,C4A C5A U35C G44A G48C C55G A69U,≤ 0.5
10,C4A G12A A42G,≤ 0.5
11,C4A C11U G18A A65C,0.505
12,C4A G18A A20C U26G C27U C49U,≤ 0.5
13,C4A C46A G56A,0.736
14,C4A C33A C62A,0.668
15,C4A C22U C33G A45C U53G A69C,0.57
16,C4A G63U,0.624
17,C4A G63A,0.938
18,C4A C24A U26C C29A A36U C60U,≤ 0.5
19,C4A C33A G39C G51C C62U A69C,≤ 0.5
20,C4A C11G U13G G25A,≤ 0.5
21,C4A G23C C61A C62U C66U,≤ 0.5

row,Variant,yeast fitness
1,C4A C29U G52C,≤ 0.5
2,C4A C30G U47C C49G,≤ 0.5
3,C4A C11G A40U A45U,≤ 0.5
4,C4A C31G C62U,0.71
5,C4A C11A C29G A40G C62G,≤ 0.5
6,C4A C31G G51C,0.524
7,C4A C30A A37C G58A A70U,≤ 0.5
8,C4A G12A C34G C66U,≤ 0.5
9,C4A G18A G44C C46U C49U,≤ 0.5
10,C4A G44C,0.742
11,C4A G17A C60G A70G,≤ 0.5
12,C4A G6A A69U,0.623
13,C4A C11U A21U G23A U64C G67A,0.581
14,C4A C5G C24G C29U,≤ 0.5
15,C4A G17A G41A G67A,≤ 0.5
16,C4A G17C G23C A45C,0.527
17,C4A C62G C66U,≤ 0.5
18,C4A G23A C29U C34G G38C,≤ 0.5
19,C4A C24G U28G C31U,≤ 0.5
20,C4A C24A G41C G51C,≤ 0.5
